Measured values from ChEMBL document CHEMBL1275334, “5-Piperazinyl-3-sulfonylindazoles as potent and selective 5-hydroxytryptamine-6 antagonists” (J Med Chem, 2010).
Active and inactive are the calls of the source. No cut-off for these calls is given here.

Assays:
[1] = target: T1, 5-hydroxytryptamine receptor 6 (Homo sapiens, UniProt P50406); experiment: Displacement of [3H]LSD from human cloned 5HT6 receptor expressed in human HeLa cells; format: cell-based
In short: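 Radioligand displacement of [3H]LSD from cloned human 5-HT6 receptor stably expressed in HeLa cells. All test substances were used as HCl salts. Ki was determined in triplicate.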

[2] = target: T1, 5-hydroxytryptamine receptor 6; experiment: Antagonist activity at human cloned 5HT6 receptor expressed in human HeLa cells by cyclase assay relative to control; format: functional, cell-based
[3] = target: T1, 5-hydroxytryptamine receptor 6; experiment: Antagonist activity at human cloned 5HT6 receptor expressed in human HeLa cells by cyclase assay; format: functional, cell-based
[4] = target: T2, 5-hydroxytryptamine receptor 1A (Homo sapiens, UniProt P08908); experiment: Displacement of [3H]LSD from human cloned 5HT1A receptor expressed in human HeLa cells; format: cell-based
T2 sequence (P08908 whole entry): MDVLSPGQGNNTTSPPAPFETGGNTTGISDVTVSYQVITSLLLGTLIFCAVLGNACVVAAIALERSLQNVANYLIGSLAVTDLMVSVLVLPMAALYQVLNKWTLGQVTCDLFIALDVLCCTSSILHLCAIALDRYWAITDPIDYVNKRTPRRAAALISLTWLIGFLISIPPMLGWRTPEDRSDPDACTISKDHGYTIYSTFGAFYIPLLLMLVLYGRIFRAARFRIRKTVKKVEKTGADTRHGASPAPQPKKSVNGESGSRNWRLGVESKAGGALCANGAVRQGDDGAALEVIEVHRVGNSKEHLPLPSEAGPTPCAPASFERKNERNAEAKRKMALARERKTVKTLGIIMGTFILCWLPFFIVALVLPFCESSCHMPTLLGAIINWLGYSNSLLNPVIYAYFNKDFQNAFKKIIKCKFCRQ

[5] = target: 5-hydroxytryptamine receptor 1B (Homo sapiens, UniProt P28222); experiment: Displacement of [3H]LSD from human cloned 5HT1B receptor expressed in human HeLa cells; format: cell-based
[6] = target: 5-hydroxytryptamine receptor 1D (Homo sapiens, UniProt P28221); experiment: Displacement of [3H]LSD from human cloned 5HT1D receptor expressed in human HeLa cells; format: cell-based
[7] = target: T3, 5-hydroxytryptamine receptor 2B (Homo sapiens, UniProt P41595); experiment: Displacement of [3H]LSD from human cloned 5HT2B receptor expressed in human HeLa cells; format: cell-based
[8] = target: T4, 5-hydroxytryptamine receptor 2C (Homo sapiens, UniProt P28335); experiment: Displacement of [3H]LSD from human cloned 5HT2C receptor expressed in human HeLa cells; format: cell-based
T4 sequence (P28335 whole entry): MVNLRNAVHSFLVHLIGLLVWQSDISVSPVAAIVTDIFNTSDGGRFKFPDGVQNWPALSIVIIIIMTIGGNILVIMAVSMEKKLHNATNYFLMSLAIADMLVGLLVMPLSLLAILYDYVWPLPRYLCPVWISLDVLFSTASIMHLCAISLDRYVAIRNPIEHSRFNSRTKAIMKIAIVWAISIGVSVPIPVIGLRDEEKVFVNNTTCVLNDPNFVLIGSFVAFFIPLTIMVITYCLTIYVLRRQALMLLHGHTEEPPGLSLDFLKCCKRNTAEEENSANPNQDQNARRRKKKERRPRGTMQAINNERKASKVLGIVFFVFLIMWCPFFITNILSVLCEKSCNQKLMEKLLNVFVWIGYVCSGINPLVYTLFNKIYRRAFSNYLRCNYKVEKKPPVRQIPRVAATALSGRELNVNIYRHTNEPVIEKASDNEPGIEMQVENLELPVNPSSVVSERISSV

[9] = target: 5-hydroxytryptamine receptor 7 (Homo sapiens, UniProt P34969); experiment: Displacement of [3H]LSD from human cloned 5HT7 receptor expressed in human HeLa cells; format: cell-based
[10] = target: T5, Alpha-2A adrenergic receptor (Homo sapiens, UniProt P08913); experiment: Displacement of [3H]LSD from human cloned alpha2A adrenergic receptor expressed in human HeLa cells; format: cell-based
T5 sequence (P08913 whole entry): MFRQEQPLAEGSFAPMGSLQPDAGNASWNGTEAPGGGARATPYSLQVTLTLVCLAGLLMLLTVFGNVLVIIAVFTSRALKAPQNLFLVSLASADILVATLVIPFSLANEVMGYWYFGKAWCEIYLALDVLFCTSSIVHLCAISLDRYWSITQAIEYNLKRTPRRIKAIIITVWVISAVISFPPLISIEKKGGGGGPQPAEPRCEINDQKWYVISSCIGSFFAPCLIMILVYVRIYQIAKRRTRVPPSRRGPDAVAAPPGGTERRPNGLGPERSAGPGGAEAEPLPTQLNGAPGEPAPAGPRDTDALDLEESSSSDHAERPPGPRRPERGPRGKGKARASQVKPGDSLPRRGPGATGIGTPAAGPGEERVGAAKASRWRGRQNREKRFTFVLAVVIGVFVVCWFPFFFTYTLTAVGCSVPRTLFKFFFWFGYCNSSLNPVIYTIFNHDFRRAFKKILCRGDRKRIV

D(2) dopamine receptor = D(2) dopamine receptor (Homo sapiens, UniProt P14416); experiment: Displacement of [3H]LSD from human cloned dopamine D2 receptor expressed in human HeLa cells; format: cell-based
[11] = target: T3, 5-hydroxytryptamine receptor 2B; experiment: Agonist activity at human recombinant 5HT2B receptor expressed in CHOK1 cells at 0.0001 to 10 uM by FLIPR assay; format: functional, cell-based; conditions: CHO-K1
[12] = Oral bioavailability in rat at 10 mg/kg; format: ADME, organism-based; conditions: in vivo
[13] = Ratio of drug level in brain to plasma in rat at 10 mg/kg, po; format: ADME, organism-based; parameters: dose 10 mg/kg, route oral; conditions: read-out: BPR

5-hydroxytryptamine receptor 7, sequence (P34969 whole entry): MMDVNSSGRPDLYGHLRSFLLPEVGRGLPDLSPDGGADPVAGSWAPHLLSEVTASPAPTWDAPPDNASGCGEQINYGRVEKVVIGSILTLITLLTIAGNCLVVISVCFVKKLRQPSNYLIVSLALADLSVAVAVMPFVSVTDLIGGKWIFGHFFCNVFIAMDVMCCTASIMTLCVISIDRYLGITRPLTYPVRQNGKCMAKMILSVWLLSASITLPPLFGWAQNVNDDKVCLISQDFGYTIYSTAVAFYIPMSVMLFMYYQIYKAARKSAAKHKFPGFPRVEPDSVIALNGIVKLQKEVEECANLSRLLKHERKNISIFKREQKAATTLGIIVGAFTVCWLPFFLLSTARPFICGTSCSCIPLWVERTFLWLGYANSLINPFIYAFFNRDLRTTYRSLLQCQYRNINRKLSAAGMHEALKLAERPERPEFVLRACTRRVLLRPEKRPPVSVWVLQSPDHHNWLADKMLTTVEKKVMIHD
T1 sequence (P50406 whole entry): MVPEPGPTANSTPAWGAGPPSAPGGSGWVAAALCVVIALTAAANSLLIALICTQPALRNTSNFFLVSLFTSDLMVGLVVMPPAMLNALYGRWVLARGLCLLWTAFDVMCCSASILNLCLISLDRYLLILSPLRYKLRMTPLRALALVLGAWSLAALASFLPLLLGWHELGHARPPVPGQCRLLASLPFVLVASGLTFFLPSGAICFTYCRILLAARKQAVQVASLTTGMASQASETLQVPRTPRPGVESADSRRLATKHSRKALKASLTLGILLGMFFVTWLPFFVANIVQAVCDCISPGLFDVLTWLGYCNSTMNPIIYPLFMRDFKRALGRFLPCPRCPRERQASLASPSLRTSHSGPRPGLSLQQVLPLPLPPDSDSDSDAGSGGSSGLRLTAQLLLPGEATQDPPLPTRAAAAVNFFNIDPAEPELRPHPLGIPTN
5-hydroxytryptamine receptor 1D, sequence (P28221 whole entry): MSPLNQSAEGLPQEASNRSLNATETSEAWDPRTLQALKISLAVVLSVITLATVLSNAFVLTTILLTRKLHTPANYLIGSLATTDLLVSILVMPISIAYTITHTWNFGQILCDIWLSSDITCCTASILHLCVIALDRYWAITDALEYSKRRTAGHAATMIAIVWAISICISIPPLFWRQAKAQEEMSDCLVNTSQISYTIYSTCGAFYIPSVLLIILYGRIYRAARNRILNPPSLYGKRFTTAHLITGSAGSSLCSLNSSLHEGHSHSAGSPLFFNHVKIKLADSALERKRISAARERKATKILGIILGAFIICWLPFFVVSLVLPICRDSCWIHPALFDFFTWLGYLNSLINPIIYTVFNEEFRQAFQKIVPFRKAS
T3 sequence (P41595 whole entry): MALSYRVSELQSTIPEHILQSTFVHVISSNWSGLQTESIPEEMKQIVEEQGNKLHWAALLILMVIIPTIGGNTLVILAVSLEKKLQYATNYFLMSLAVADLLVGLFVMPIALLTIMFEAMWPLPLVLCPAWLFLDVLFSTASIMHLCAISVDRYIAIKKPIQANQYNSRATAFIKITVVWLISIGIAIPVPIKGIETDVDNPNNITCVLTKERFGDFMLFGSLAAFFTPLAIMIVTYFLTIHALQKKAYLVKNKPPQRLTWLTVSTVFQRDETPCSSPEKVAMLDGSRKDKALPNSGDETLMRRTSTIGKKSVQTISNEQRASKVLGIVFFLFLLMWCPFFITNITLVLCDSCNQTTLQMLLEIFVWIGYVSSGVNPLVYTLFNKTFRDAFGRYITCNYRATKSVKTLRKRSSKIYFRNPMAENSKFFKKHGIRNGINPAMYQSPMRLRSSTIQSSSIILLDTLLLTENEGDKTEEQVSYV
D(2) dopamine receptor, sequence (P14416 whole entry): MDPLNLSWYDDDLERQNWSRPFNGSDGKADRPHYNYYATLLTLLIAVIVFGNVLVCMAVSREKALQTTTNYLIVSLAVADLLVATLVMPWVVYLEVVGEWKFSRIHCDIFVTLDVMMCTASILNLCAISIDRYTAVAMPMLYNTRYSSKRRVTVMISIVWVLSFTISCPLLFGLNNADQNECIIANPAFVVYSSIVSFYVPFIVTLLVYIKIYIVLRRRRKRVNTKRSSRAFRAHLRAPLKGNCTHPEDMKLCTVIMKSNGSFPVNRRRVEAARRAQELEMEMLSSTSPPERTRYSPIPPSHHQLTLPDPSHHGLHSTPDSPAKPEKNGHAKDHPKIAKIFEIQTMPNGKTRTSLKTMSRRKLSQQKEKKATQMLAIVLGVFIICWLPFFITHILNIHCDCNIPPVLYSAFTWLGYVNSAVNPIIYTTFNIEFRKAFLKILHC
5-hydroxytryptamine receptor 1B, sequence (P28222 whole entry): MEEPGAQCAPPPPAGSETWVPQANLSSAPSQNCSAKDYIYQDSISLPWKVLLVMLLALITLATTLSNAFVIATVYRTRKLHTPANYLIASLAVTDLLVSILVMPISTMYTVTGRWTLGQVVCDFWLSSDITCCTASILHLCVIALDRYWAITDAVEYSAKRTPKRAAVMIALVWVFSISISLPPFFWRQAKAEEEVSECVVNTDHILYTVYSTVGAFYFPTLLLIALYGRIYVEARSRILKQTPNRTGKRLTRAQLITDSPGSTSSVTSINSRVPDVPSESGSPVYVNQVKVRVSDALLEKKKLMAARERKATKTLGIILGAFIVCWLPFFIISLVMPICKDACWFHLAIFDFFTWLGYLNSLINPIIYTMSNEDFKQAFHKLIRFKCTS

SMILES | Ki [1] [nM] | Imax [2] [%] | IC50 [3] [nM] | also measured
CC(C)n1nc(S(=O)(=O)c2cccc3ccccc23)c2cc(N3CCN(C)CC3)ccc21 | 1.8 | 98 | – | –
COc1cccc(S(=O)(=O)c2n[nH]c3ccc(N4CCN(C)CC4)cc23)c1 | 1.1 | 100 | 57 | –
Cc1cccc(S(=O)(=O)c2n[nH]c3ccc(N4CCN(C)CC4)cc23)c1 | 0.9 | 100 | 38 | –
O=S(=O)(c1cccc2ccccc12)c1nn(Cc2ccccc2)c2ccc(N3CCNCC3)cc12 | – | 100 | – | Ki [4]: > 5 µM; Ki [5]: > 5 µM; Ki [6]: > 5 µM; Ki [7]: 141 nM; Ki [8]: 1070 nM; Ki [9]: > 5000 nM; Ki [10]: > 5 µM; Ki (D(2) dopamine receptor): 605 nM; Activity [11]: inactive; bioavailability [12]: > 50%; Kp [13]: > 0.5
CCn1nc(S(=O)(=O)c2cccc3ccccc23)c2cc(N3CCN(C)CC3)ccc21 | 1.7 | 100 | – | –
O=S(=O)(c1cccc(F)c1)c1n[nH]c2cccc(N3CCNCC3)c12 | 134 | – | – | –
CN1CCN(c2ccc3[nH]nc(S(=O)(=O)c4cccc5ccccc45)c3c2)CC1 | 1.6 | 100 | 8 | Ki [4]: > 5 µM; Ki [5]: > 5 µM; Ki [6]: > 5 µM; Ki [7]: 601 nM; Ki [8]: > 5000 nM; Ki [9]: 579 nM; Ki [10]: > 5 µM; Ki (D(2) dopamine receptor): 334 nM; Activity [11]: inactive; bioavailability [12]: 5%
Cc1ccc(S(=O)(=O)c2n[nH]c3ccc(N4CCN(C)CC4)cc23)cc1 | 4.9 | 100 | 112 | –
CN1CCN(c2ccc3c(c2)c(S(=O)(=O)c2cccc4ccccc24)nn3Cc2ccccc2)CC1 | – | 100 | – | –
CN1CCN(c2ccc3[nH]nc(S(=O)(=O)c4c(Cl)cccc4Cl)c3c2)CC1 | 2.6 | 100 | 40 | –
CCCn1nc(S(=O)(=O)c2cccc3ccccc23)c2cc(N3CCN(C)CC3)ccc21 | 1.8 | 100 | – | –
O=S(=O)(c1ccc(Cl)cc1)c1n[nH]c2cccc(N3CCNCC3)c12 | 125 | – | – | –
COc1ccc(S(=O)(=O)c2n[nH]c3cc(N4CCNCC4)ccc23)cc1 | 124 | – | – | –
CCn1nc(S(=O)(=O)c2cccc3ccccc23)c2cc(N3CCNCC3)ccc21 | – | 100 | – | –
CN1CCN(c2cccc3c(S(=O)(=O)c4cccc5ccccc45)n[nH]c23)CC1 | 4.6 | 100 | 17 | –
CC(C)n1nc(S(=O)(=O)c2cccc3ccccc23)c2cc(N3CCNCC3)ccc21 | 2.9 | 100 | – | Ki [4]: > 5 µM; Ki [5]: > 5 µM; Ki [6]: > 5 µM; Ki [7]: 96 nM; Ki [8]: 1080 nM; Ki [9]: > 5000 nM; Ki [10]: > 5 µM; Ki (D(2) dopamine receptor): 2040 nM; Activity [11]: inactive
Cc1ccc(S(=O)(=O)c2n[nH]c3cc(N4CCNCC4)ccc23)cc1 | 27 | – | – | –
CN1CCN(c2ccc3[nH]nc(S(=O)(=O)c4ccccc4F)c3c2)CC1 | 5.5 | 100 | 54 | –
O=S(=O)(c1cccc2ccccc12)c1n[nH]c2cccc(N3CCNCC3)c12 | 48 | – | – | –
O=S(=O)(c1cccc(F)c1)c1n[nH]c2cc(N3CCNCC3)ccc12 | 11 | – | – | –

SMILES | Ki [1] [nM] | Imax [2] [%] | IC50 [3] [nM] | also measured
CN1CCN(c2ccc3[nH]nc(S(=O)(=O)c4cccc(F)c4)c3c2)CC1 | 1.7 | 99 | 132 | –
CN1CCN(c2ccc3[nH]nc(S(=O)(=O)c4cccs4)c3c2)CC1 | 7.8 | 96 | 331 | –
O=S(=O)(c1cccc2ccccc12)c1n[nH]c2cc(N3CCNCC3)ccc12 | 22 | – | – | –
CN1CCN(c2ccc3[nH]nc(S(=O)(=O)c4cccc(Cl)c4)c3c2)CC1 | 1 | 100 | 62 | –
CN1CCN(c2ccc3[nH]nc(S(=O)(=O)c4ccccc4Cl)c3c2)CC1 | – | 100 | 101 | –
CN1CCN(c2ccc3c(c2)c(S(=O)(=O)c2cccc4ccccc24)nn3C)CC1 | 1.7 | 100 | – | –
COc1ccc(S(=O)(=O)c2n[nH]c3cccc(N4CCNCC4)c23)cc1 | 88 | – | – | –
CN1CCN(c2ccc3[nH]nc(S(=O)(=O)c4ccccc4)c3c2)CC1 | 1.9 | 99 | 8.8 | Ki [4]: > 5 µM; Ki [5]: > 5 µM; Ki [6]: > 5 µM; Ki [7]: 978 nM; Ki [8]: 3070 nM; Ki [9]: 753 nM; Ki [10]: > 5 µM; Ki (D(2) dopamine receptor): 355 nM; Activity [11]: inactive
CN1CCN(c2ccc3[nH]nc(S(=O)(=O)c4ccc(Cl)cc4)c3c2)CC1 | 8.1 | 100 | 108 | –
CCn1nc(S(=O)(=O)c2ccccc2)c2cc(N3CCNCC3)ccc21 | 2.9 | 100 | – | –
CCCn1nc(S(=O)(=O)c2cccc3ccccc23)c2cc(N3CCNCC3)ccc21 | – | – | 2.2 | –
Cn1nc(S(=O)(=O)c2ccccc2)c2cc(N3CCNCC3)ccc21 | 3.2 | 100 | – | –
CC(C)Cn1nc(S(=O)(=O)c2cccc3ccccc23)c2cc(N3CCNCC3)ccc21 | – | 100 | – | Ki [4]: > 5 µM; Ki [5]: > 5 µM; Ki [6]: > 5 µM; Ki [7]: 281 nM; Ki [8]: 1880 nM; Ki [9]: > 5000 nM; Ki [10]: > 5 µM; Ki (D(2) dopamine receptor): 1900 nM; Activity [11]: inactive
Cn1nc(S(=O)(=O)c2cccc3ccccc23)c2cc(N3CCNCC3)ccc21 | – | 99 | – | Ki [4]: 1.78 µM; Ki [5]: 3.62 µM; Ki [6]: 2.76 µM; Ki [7]: 87 nM; Ki [8]: 3650 nM; Ki [9]: > 5000 nM; Ki [10]: > 5 µM; Ki (D(2) dopamine receptor): 2240 nM; Activity [11]: inactive
CN1CCN(c2ccc3[nH]nc(S(=O)(=O)c4ccc(F)cc4)c3c2)CC1 | 5.2 | 98 | 467 | –
COc1ccc(S(=O)(=O)c2n[nH]c3ccc(N4CCN(C)CC4)cc23)cc1 | – | 100 | 544 | –
O=S(=O)(c1ccc(Cl)cc1)c1n[nH]c2cc(N3CCNCC3)ccc12 | 110 | – | – | –
CC(C)Cn1nc(S(=O)(=O)c2cccc3ccccc23)c2cc(N3CCN(C)CC3)ccc21 | 1.4 | 100 | – | –
Cc1ccc(S(=O)(=O)c2n[nH]c3cccc(N4CCNCC4)c23)cc1 | 134 | – | – | –
O=S(=O)(c1ccc(C(F)(F)F)cc1)c1n[nH]c2cc(N3CCNCC3)ccc12 | 207 | – | – | –
